Source: ChEMBL document CHEMBL3817802, “Discovery of Benzofuran Derivatives that Collaborate with Insulin-Like Growth Factor 1 (IGF-1) to Promote Neuroprotection” (J Med Chem, 2016)

Legend:
[1] = (§1) Neuroprotective activity against serum starvation-induced cell death in Sprague-Dawley rat primary neural cells assessed as neuronal survival rate incubated for 3 days in presence of 100 ng/ml human recombinant IGF-1 by beta3-tubulin-detecting cell-ELISA relative to control; format: functional, cell-based; conditions: Primary neuron, 72 h
Procedure, shortened: (§2)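 Primary neural cells were taken from rat hippocampal and cerebral cortical tissue and grown 4 days in serum-containing medium. They were then switched to serum-free medium for 3 days, with 100 ng/mL IGF-1 plus test agent, to induce starvation death. Neurons were counted by cell-ELISA for βIII-tubulin immunoreactivity. EC50 was reported with its 95% confidence interval.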

HepG2 = test: Cytotoxicity against human HepG2 cells assessed as decrease in cellular ATP content at 100 uM after 1 day; format: cell-based; design: scale not given: the % may be the effect or the level left; conditions: hepg2, 24 h
[2] = Neuroprotective activity against serum starvation-induced cell death in Sprague-Dawley rat primary neural cells assessed as neuronal survival rate at 10 uM incubated for 3 days in presence of 100 ng/ml human recombinant IGF-1 by beta3-tubulin-detecting cell-ELISA relative to control; format: functional, Primary neuron
Procedure, shortened: (§3)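 Primary neural cells from rat hippocampal and cerebral cortical tissue were grown 4 days in serum-containing medium, then 3 days serum-free to induce death, with or without IGF-1. The line's compound concentration was present during the serum-free phase. Neuron number was estimated by cell-ELISA for βIII-tubulin immunoreactivity. Data are mean ± SEM of four wells.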

[3] = Ratio of drug level in brain to plasma of Sprague-Dawley rat at 0.1 mg/kg, iv by cassette dosing measured at 1 hr by LC/MS/MS analysis; format: ADME, organism-based
[4] = Neuroprotective activity against serum starvation-induced cell death in Sprague-Dawley rat primary neural cells assessed as neuronal survival rate at 1 umol/L incubated for 3 days in presence of 3 to 100 ng/ml human recombinant IGF-1 by beta3-tubulin-detecting cell-ELISA; format: functional, Primary neuron; procedure, shortened: as §3
Primary neuron = test: as §1; format: functional, cell-based; procedure, shortened: as §2
CYP2C9 = CYP2C9 (Homo sapiens, UniProt P11712); test: Inhibition of CYP2C9 in human liver microsomes at 10 uM incubated for 30 mins by HPLC analysis; format: ADME
[5] = Neuroprotective activity against serum starvation-induced cell death in Sprague-Dawley rat primary neural cells assessed as neuronal survival rate at 0.33 uM incubated for 3 days in presence of 100 ng/ml human recombinant IGF-1 by beta3-tubulin-detecting cell-ELISA relative to control; format: functional, Primary neuron; procedure, shortened: as §3
[6] = Neuroprotective activity against serum starvation-induced cell death in Sprague-Dawley rat primary neural cells assessed as neuronal survival rate at 1 umol/L incubated for 3 days by beta3-tubulin-detecting cell-ELISA relative to control; format: functional, Primary neuron; procedure, shortened: as §3
[7] = Metabolic clearance in human liver microsomes at 1 umol/L by LC/MS/MS analysis; format: ADME; conditions: read-out: CLH
[8] = Oral bioavailability in Sprague-Dawley rat at 1 mg/kg by LC/MS/MS analysis; format: ADME, organism-based; conditions: in vivo

Sequence of CYP2C9 (P11712 whole entry): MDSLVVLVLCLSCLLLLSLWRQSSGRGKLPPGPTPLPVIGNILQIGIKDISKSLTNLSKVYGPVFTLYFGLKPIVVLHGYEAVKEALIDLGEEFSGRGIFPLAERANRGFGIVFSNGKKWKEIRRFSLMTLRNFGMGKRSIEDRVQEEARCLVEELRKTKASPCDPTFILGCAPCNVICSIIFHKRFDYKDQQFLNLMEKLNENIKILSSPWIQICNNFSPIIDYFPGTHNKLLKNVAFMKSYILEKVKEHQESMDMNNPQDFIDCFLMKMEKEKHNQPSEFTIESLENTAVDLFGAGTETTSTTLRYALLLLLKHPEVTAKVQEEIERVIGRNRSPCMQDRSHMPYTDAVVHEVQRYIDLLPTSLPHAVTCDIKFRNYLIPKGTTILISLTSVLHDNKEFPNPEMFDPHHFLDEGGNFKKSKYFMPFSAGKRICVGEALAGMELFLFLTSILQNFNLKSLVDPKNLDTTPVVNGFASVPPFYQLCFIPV

Structure (SMILES) | EC50 [1] [µM] | also measured
COc1ccc(N2CCN(c3c(C)c(C)c4c(c3C)CC(C)(C)O4)CC2)c(OC)c1 | 0.39 | 
Cc1c(C)c(N2CCN(c3ccc(C#N)cc3)CC2)c(C)c2c1OC(C)(C)C2 | > 1 | 
CC(=O)c1ccc(N2CCN(c3c(C)c(C)c4c(c3C)CC(C)(C)O4)CC2)cc1 | 0.15 | Activity (HepG2): 68%
Cc1c(C)c(N2CCNCC2)c(C)c2c1OC(C)(C)C2 |  | Survival [2]: 20%
Cc1c(C)c(N2CCN(c3ccc(Cl)cc3)CC2)c(C)c2c1OC(C)(C)C2 | 0.66 | 
COc1ccc(N2CCN(c3c(C)c(C)c4c(c3C)CC(C)(C)O4)CC2)cc1 | 0.15 | Kp at 1 h [3]: 2.9; fold change (FC) [4]: 6; Activity (Primary neuron): Dose-dependent effect; inhibition at 0.5 h, 10 µM (CYP2C9): -0.9%; Activity (HepG2): 93.3%; fold change (FC) [5]: 3; fold change (FC) [6]: 3; microsomal CLint at 1 µM [7]: 2 µL/min/mg
Cc1c(C)c(N2CCN(c3ccccc3)CC2)c(C)c2c1OC(C)(C)C2 | 0.38 | 
COc1ccc(N2CCN(c3c(C)c(C)c4c(c3C)CC(C)(C)O4)CC2)cn1 | 0.62 | 
Cc1ccc(N2CCN(c3c(C)c(C)c4c(c3C)CC(C)(C)O4)CC2)cc1 | 0.13 | microsomal CLint at 1 µM [7]: 30 µL/min/mg
COc1ccc(C2CN(c3c(C)c(C)c4c(c3C)CC(C)(C)O4)CCN2C)cc1 (racemic) | 0.55 | 
COc1ccc(N2CCN(c3c(C)c(C)c4c(c3C)C[C@H](C)O4)CC2)cc1 | 0.46 | 
COc1ccc(C2CN(c3c(C)c(C)c4c(c3C)CC(C)(C)O4)CCO2)cc1 (racemic) | 0.37 | 
COc1ccc(N2CCN(c3c(C)c(C)c4c(c3C)CCO4)CC2)cc1 | 0.23 | 
COc1ccc(CN2CCN(c3c(C)c(C)c4c(c3C)CC(C)(C)O4)CC2)cc1 | 0.68 | 
Cc1c(C)c(N2CCN(c3ccc(F)cc3)CC2)c(C)c2c1OC(C)(C)C2 | 0.3 | 
COc1ccc(N2CCCN(c3c(C)c(C)c4c(c3C)CC(C)(C)O4)CC2)cc1 | 0.076 | microsomal CLint at 1 µM [7]: 87 µL/min/mg
COc1ccc(N2CCN(c3c(C)c(C)c4c(c3C)C(=O)C(C)(C)O4)CC2)cc1 | 0.12 | Kp at 1 h [3]: 3.4; bioavailability [8]: 42.3%; inhibition at 0.5 h, 10 µM (CYP2C9): 83.4%
COc1ccc(N2CCN(c3c(C)c(C)c4c(c3C)C(=O)C(C)(C)CO4)CC2)cc1 | 0.51 | inhibition at 0.5 h, 10 µM (CYP2C9): 42.1%
COc1ccc(N2CCN(c3c(C)c(C)c4c(c3C)CC(C)(C)O4)CC2)cc1OC | 0.27 | 
COc1ccc(N2CCN(c3c(C)c(C)c4c(c3C)C[C@](C)(CO)O4)CC2)cc1 | 0.63 | 
COc1ccc(N2CCN(c3c(C)c(C)c4c(c3C)C[C@@](C)(CO)O4)CC2)cc1 | 0.7 | 
COc1ccc(N2CCN(c3c(C)c(C)c4c(c3C)C[C@@H](C)O4)CC2)cc1 | 0.44 | 
